Experimental data as given in ChEMBL document CHEMBL1121726, “Pyrazolopyrimidine nucleosides. 12. Synthesis and biological activity of certain pyrazolo[3,4-d]pyrimidine nucleosides related to adenosine” (1981).
The source made the active and inactive calls. No cut-off for these calls is given here.

Assays:
L1210 [1] = experiment: In vitro inhibition of growth of L1210 mouse leukemic cells; format: functional; settings: read-out: ID50 (the source's name)
Method in brief: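 L1210 cells grown in static suspension culture in Fischer's medium for leukemic cells of mice, exposed to a range of test-compound concentrations. Growth rate measured over 3 days.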

L1210 [2] = experiment: Increase in life span of tumor L1210 leukemic mice 1-9 days after 200 mg/kg administered; format: functional, Mus musculus
Method in brief: (§1)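 Mice bearing L1210 or P388 leukemia were injected with drug at the listed dose per injection on the listed days after tumor-cell inoculation. ILS was the percentage increase in life span of treated mice over untreated tumor-bearing controls.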

L1210 [3] = experiment: Toxicity against L1210 leukemic cells 1-9 days after administration of 200 mg/kg of the compound; Yes; format: functional, organism-based; parameters: dose 200 mg/kg; settings: Mus musculus
Method in brief: (§2)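 Mice bearing L1210 or P388 leukemia were injected at the stated dose per injection on the listed days after tumor-cell inoculation. Host toxicity scores whether higher doses on the same schedule caused drug-induced shortening of life span: y = yes, n = no, nt = no higher dose tested.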

L1210 [4] = experiment: Toxicity against L1210 leukemic cells 1-5 days after administration of 50 mg/kg of the compound; Yes; format: functional, organism-based; parameters: dose 50 mg/kg; settings: Mus musculus; method in brief: as §2
L1210 [5] = experiment: Increase in life span of tumor L1210 leukemic mice 1-5 days after 50 mg/kg administered; format: functional, Mus musculus; method in brief: as §1
L1210 [6] = experiment: Increase in life span of tumor L1210 leukemic mice 1-9 days after 400 mg/kg administered; format: functional, Mus musculus; method in brief: as §1
L1210 [7] = experiment: […] against L1210 leukemic cells 1-9 days after administration of 400 mg/kg of the compound; No higher dose tested; format: functional, organism-based; parameters: dose 400 mg/kg; settings: Mus musculus
L1210 [8] = experiment: […] against L1210 leukemic cells 1-5 days after administration of 400 mg/kg of the compound; No higher dose tested; format: functional, organism-based; parameters: dose 400 mg/kg; settings: Mus musculus
L1210 [9] = experiment: Increase in life span of tumor L1210 leukemic mice 1-5 days after 400 mg/kg administered; format: functional, Mus musculus; method in brief: as §1
L1210 [10] = experiment: Toxicity against L1210 leukemic cells 1-5 days after administration of 400 mg/kg of the compound; nt= No higher dose tested; format: functional, organism-based; parameters: dose 400 mg/kg; settings: Mus musculus; method in brief: as §2
L1210 [11] = experiment: Increase in life span of tumor L1210 leukemic mice 1-5 days after 200 mg/kg administered; format: functional, Mus musculus; method in brief: as §1
L1210 [12] = experiment: […] against L1210 leukemic cells 1-5 days after administration of 200 mg/kg of the compound; Yes; format: functional, organism-based; parameters: dose 200 mg/kg; settings: Mus musculus
L1210 [13] = experiment: Number of mice surviving 1 day after 25 mg/kg administered; 2/12; format: functional, Mus musculus
L1210 [14] = experiment: Increase in life span of tumor L1210 leukemic mice 1-5 days after 25 mg/kg administered; format: functional, Mus musculus; method in brief: as §1
L1210 [15] = experiment: Toxicity against L1210 leukemic cells 1-5 days after administration of 25 mg/kg of the compound; Yes; format: functional, organism-based; parameters: dose 25 mg/kg; settings: Mus musculus; method in brief: as §2
P388 [16] = experiment: Increase in life span of tumor P388 leukemic mice 1-9 days after 40 mg/kg administered; format: functional, Mus musculus; method in brief: as §1
P388 [17] = experiment: Toxicity against P388 leukemic cells 1-9 days after administration of 40 mg/kg of the compound; Yes; format: functional, organism-based; parameters: dose 40 mg/kg; settings: Mus musculus
Method in brief: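 Host toxicity was scored in leukemia-bearing mice as drug-induced shortening of life span when higher doses were given on the same schedule: y = yes, n = no, nt = no higher dose tested.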

L1210 [18] = experiment: Increase in life span of tumor L1210 leukemic mice 1-9 days after 100 mg/kg administered; format: functional, Mus musculus; method in brief: as §1
L1210 [19] = experiment: Toxicity against L1210 leukemic cells 1-9 days after administration of 100 mg/kg of the compound; nt= No higher dose tested; format: functional, organism-based; parameters: dose 100 mg/kg; settings: Mus musculus; method in brief: as §2
L1210 [20] = experiment: Toxicity against L1210 leukemic cells 1-5 days after administration of 200 mg/kg of the compound; No higher dose tested; format: functional, organism-based; parameters: dose 200 mg/kg; settings: Mus musculus; method in brief: as §2
L1210 [21] = experiment: […] against L1210 leukemic cells 1-5 days after administration of 100 mg/kg of the compound; Yes; format: functional, organism-based; parameters: dose 100 mg/kg; settings: Mus musculus
L1210 [22] = experiment: Increase in life span of tumor L1210 leukemic mice 1-5 days after 100 mg/kg administered; format: functional; settings: Mus musculus; method in brief: as §1
P388 [23] = experiment: Increase in life span of tumor P388 leukemic mice 1-9 days after 3 mg/kg administered; format: functional, Mus musculus; method in brief: as §1
L1210 [24] = experiment: Toxicity against L1210 leukemic cells 1-9 days after administration of 3.12 mg/kg of the compound; Yes; format: functional, organism-based; parameters: dose 3.12 mg/kg; settings: Mus musculus; method in brief: as §2
P388 [25] = experiment: Toxicity against P388 leukemic cells 1-9 days after administration of 3 mg/kg of the compound; Yes; format: functional, organism-based; parameters: dose 3 mg/kg; settings: Mus musculus; method in brief: as §2
L1210 [26] = experiment: Increase in life span of tumor L1210 leukemic mice 1-9 days after 3.12 mg/kg administered; format: functional, Mus musculus; method in brief: as §1

NNc1ncnc2c1cnn2C1O[C@H](CO)[C@@H](O)[C@H]1O (stereo partly drawn) was tested, and the IC50 (L1210 [1]) was 60 µM, the ILS (L1210 [2]) was 12 and the Toxicity (L1210 [3]) was “Active”.
With CNc1ncnc2c1cnn2C1O[C@H](CO)[C@@H](O)[C@H]1O (stereo partly drawn) the IC50 (L1210 [1]) was > 100 µM, the Toxicity (L1210 [4]) was “Active” and the ILS (L1210 [5]) was 4.
With OC[C@H]1OC(n2ncc3c(N/N=C/c4ccc(N(CCCl)CCCl)cc4)ncnc32)[C@H](O)[C@@H]1O (stereo partly drawn) the ILS (L1210 [6]) was -7, the IC50 (L1210 [1]) was ~10 µM and the Toxicity (L1210 [7]) was “No higher dose tested”.
In the case of OC[C@H]1OC(n2ncc3c(Nc4ccccc4)ncnc32)[C@H](O)[C@@H]1O (stereo partly drawn), the Toxicity (L1210 [8]) is reported as “No higher dose tested” and the ILS (L1210 [9]) is reported as -4.
In the case of OC[C@H]1OC(n2ncc3c(S)ncnc32)[C@H](O)[C@@H]1O (stereo partly drawn), the Toxicity (L1210 [10]) is reported as “No higher dose tested” and the ILS (L1210 [9]) is reported as -6.
In the case of O=[N+]([O-])c1ccc(CSc2ncnc3c2cnn3C2O[C@H](CO)[C@@H](O)[C@H]2O)cc1 (stereo partly drawn), the ILS at 200 mg/kg (L1210 [11]; Mus musculus, L1210) is reported as 1% and the Toxicity (L1210 [12]) is reported as “Active”.
O=c1[nH]cnc2c1cnn2[C@@H]1O[C@H](CO)[C@@H](O)[C@H]1O was tested, and the Toxicity (L1210 [10]) was “No higher dose tested” and the ILS (L1210 [9]) was 2.
With N=C(N)c1nn(C2O[C@H](CO)[C@@H](O)[C@H]2O)c2ncnc(N)c12 (stereo partly drawn) the Cures (L1210 [13]) was 2, the ILS (L1210 [14]) was 98 and the Toxicity (L1210 [15]) was “Active”. For the same compound, the ILS (P388 [16]) was 29 and the Toxicity (P388 [17]) was “Active”.
With N#Cc1nn(C2O[C@H](CO)[C@@H](O)[C@H]2O)c2ncnc(N)c12 (stereo partly drawn) the ILS (L1210 [18]) was 27, the IC50 (L1210 [1]) was 0.079 µM and the Toxicity (L1210 [19]) was “No higher dose tested”.
For CN(C)c1ncnc2c1cnn2C1O[C@H](CO)[C@@H](O)[C@H]1O (stereo partly drawn), the ILS (L1210 [11]) was 0 and the Toxicity (L1210 [20]) was “No higher dose tested”.
In the case of C=CCSc1ncnc2c1cnn2C1O[C@H](CO)[C@@H](O)[C@H]1O (stereo partly drawn), the Toxicity (L1210 [21]) is reported as “Active” and the ILS at 100 mg/kg (L1210 [22]) is reported as 2%.
For NC(=S)c1nn(C2O[C@H](CO)[C@@H](O)[C@H]2O)c2ncnc(N)c12 (stereo partly drawn), the ILS (P388 [23]) was 34, the Toxicity (L1210 [24]) was “Active” and the Toxicity (P388 [25]) was “Active”. It also gave an ILS (L1210 [26]) of 46.
